Key:
[1] = AUC (0 to 24 hrs) in NMRI mouse at 26.5 mg/kg, po; conditions: plasma
[2] = test system: Plasmodium berghei; test: Antimalarial activity against Plasmodium berghei ANKA infected in NMRI mice (Mus musculus) assessed as reduction in parasitemia at 3 times 60 mg/kg, perorally measured on day 3 postinfection; assay type: functional; design: scale not given: the % may be the effect or the level left; conditions: route oral
Outline: (§1)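 P. berghei ANKA given intravenously to groups of 5 female NMRI mice (20–22 g): 0.2 ml of 1 × 10^8 parasitized erythrocytes/ml from a donor mouse. Oral dosing in 0.5% carboxymethyl cellulose. Parasitemia counted by microscopy. Activity is the control-minus-treated parasitemia difference, expressed as percent of untreated controls.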

[3] = test system: Plasmodium berghei; test: Antimalarial activity against Plasmodium berghei ANKA infected in NMRI mice (Mus musculus) assessed as reduction in parasitemia at 3 times 100 mg/kg, perorally measured on day 3 postinfection; assay type: functional; design: scale not given: the % may be the effect or the level left; conditions: route oral
Outline: as §1

[4] = test system: Mus musculus; test: Toxicity in NMRI mice (Mus musculus) infected with Plasmodium berghei ANKA at 30 mg/kg, perorally administered as single dose measured up to 30 days postinfection; assay type: organism-based; design: dose 30 mg/kg, route oral; conditions: in vivo, po, 720 h
[5] = test system: Plasmodium berghei; test: Antimalarial activity against Plasmodium berghei ANKA infected in NMRI mice (Mus musculus) assessed as survival rate at 10 mg/kg, perorally administered as single dose; assay type: functional; conditions: route oral
Outline: (§2)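 Infection: 5 female NMRI mice (20–22 g) per group, inoculated intravenously with 0.2 ml of donor blood at 1 × 10^8 parasitized erythrocytes/ml. Oral administration in 0.5% carboxymethyl cellulose. Survival time recorded up to 30 days after infection and averaged per group.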

[6] = test system: Plasmodium berghei; test: Antimalarial activity against Plasmodium berghei ANKA infected in NMRI mice (Mus musculus) assessed as cure rate at 60 mg/kg, perorally administered as single dose […]; assay type: functional; conditions: route oral
Outline: (§3)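 Female NMRI mice (20–22 g), 5 per group, infected intravenously with 0.2 ml of 1 × 10^8 parasitized erythrocytes/ml from a fresh donor mouse. Compound suspended in 0.5% carboxymethyl cellulose and given orally. Survival followed to day 30 post-infection; an animal was scored cured if it survived to day 30 without parasites.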

[7] = test system: Mus musculus; test: Toxicity in NMRI mice (Mus musculus) infected with Plasmodium berghei ANKA at 10 mg/kg, perorally administered as single dose measured up to 30 days postinfection; assay type: organism-based; design: dose 10 mg/kg, route oral; conditions: in vivo, po, 720 h
[8] = test system: Mus musculus; test: Toxicity in NMRI mice (Mus musculus) infected with Plasmodium berghei ANKA at 3 times 100 mg/kg, perorally measured up to 30 days postinfection; assay type: organism-based; design: dose 100 mg/kg, route oral; conditions: in vivo, po, 720 h
[9] = test system: Plasmodium berghei; test: Antimalarial activity against Plasmodium berghei ANKA infected in NMRI mice (Mus musculus) assessed as cure rate at 30 mg/kg, perorally administered as single dose […]; assay type: functional; conditions: route oral
Outline: as §3

[10] = test system: Plasmodium berghei; test: Antimalarial activity against Plasmodium berghei ANKA infected in NMRI mice (Mus musculus) assessed as cure rate at 3 times 60 mg/kg, perorally measured on day 3 postinfection; assay type: functional; conditions: route oral
Outline: as §3

[11] = test system: Mus musculus; test: Toxicity in NMRI mice (Mus musculus) infected with Plasmodium berghei ANKA at 60 mg/kg, perorally administered as single dose measured up to 30 days postinfection; assay type: organism-based; design: dose 60 mg/kg, route oral; conditions: in vivo, po, 720 h
[12] = test system: Plasmodium berghei; test: Antimalarial activity against Plasmodium berghei ANKA infected in NMRI mice (Mus musculus) assessed as reduction in parasitemia at 100 mg/kg, perorally administered as single dose measured on day 3 postinfection; assay type: functional; design: scale not given: the % may be the effect or the level left; conditions: route oral
Outline: as §1

[13] = test system: Plasmodium berghei; test: Antimalarial activity against Plasmodium berghei ANKA infected in NMRI mice (Mus musculus) assessed as cure rate at 3 times 30 mg/kg, perorally measured […]; assay type: functional; conditions: route oral
Outline: as §3

[14] = AUC in CD-1 mouse at 25 mg/kg, po; assay type: ADME, organism-based; design: dose 25 mg/kg, route oral; conditions: plasma
Outline: (§4)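 Mice dosed with 25 mg/kg p.o. as a 2.5 mg/ml suspension in 0.5% CMC, or with 5 mg/kg i.v. at 1 mg/ml in 10% NMP, 30% PEG 400 and 60% of 10% vitamin E-TPGS. Blood sampled at several time points. Plasma extracted with acidified acetonitrile (8:1) and quantified by LC-MS, LLOQ 12 ng/ml.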

[15] = Oral bioavailability in CD-1 mouse at 25 mg/kg; assay type: ADME, organism-based; conditions: in vivo
Outline: as §4

[16] = test system: Mus musculus; test: Toxicity in NMRI mice (Mus musculus) infected with Plasmodium berghei ANKA at 100 mg/kg, perorally administered as single dose measured up to 30 days postinfection; assay type: organism-based; design: dose 100 mg/kg, route oral; conditions: in vivo, po, 720 h
[17] = test system: Plasmodium berghei; test: Antimalarial activity against Plasmodium berghei ANKA infected in NMRI mice (Mus musculus) assessed as reduction in parasitemia at 15 mg/kg, perorally administered as single dose measured on day 3 postinfection; assay type: functional; design: scale not given: the % may be the effect or the level left; conditions: route oral
Outline: as §1

[18] = test system: Rattus norvegicus; test: Toxicity in Wistar rat assessed as occurrence of inflammatory changes in gastric tract at => 50 mg/kg, po after 2 weeks; assay type: organism-based, Stomach; design: dose 50 mg/kg, route oral; conditions: in vivo, 336 h
Outline: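 Male Wistar rats, about 10 weeks old (254–292 g), 5 per group, gavaged daily with 50, 150 or 500 mg/kg/day. Vehicle was 10% of 1% aqueous Solutol HS15 plus 90% of 0.5% aqueous methylcellulose; exploratory 2-week design. Clinical observations, body weight, food intake, hematology, clinical chemistry and gross pathology recorded. Histopathology covered gross lesions and selected organs in the control and low-dose groups.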

[19] = Clearance in Wistar rat at 5 mg/kg, iv; assay type: ADME, organism-based; design: dose 5 mg/kg, route intravenous; conditions: in vivo
Outline: (§5)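 Rats dosed with 25 mg/kg p.o. as a 2.5 mg/ml suspension in 0.5% CMC, or with 5 mg/kg i.v. at 1 mg/ml in 10% NMP, 30% PEG 400 and 60% of 10% vitamin E-TPGS. Plasma sampled over time, extracted with acidified acetonitrile (8:1) and quantified by LC-MS, LLOQ 12 ng/ml.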

[20] = Cmax in Wistar rat at 25 mg/kg, po; assay type: ADME, organism-based; design: dose 25 mg/kg, route oral; conditions: in vivo
Outline: as §5

[21] = test system: Mus musculus; test: Toxicity in NMRI mice (Mus musculus) infected with Plasmodium berghei ANKA at 3 times 30 mg/kg, perorally measured up to 30 days postinfection; assay type: organism-based; design: dose 30 mg/kg, route oral; conditions: in vivo, po, 720 h
[22] = Oral bioavailability in Wistar rat at 25 mg/kg; assay type: ADME, organism-based; conditions: in vivo
Outline: as §5

[23] = test system: Plasmodium berghei; test: Antimalarial activity against Plasmodium berghei ANKA infected in NMRI mice (Mus musculus) assessed as reduction in parasitemia at 60 mg/kg, perorally administered as single dose measured on day 3 postinfection; assay type: functional; design: scale not given: the % may be the effect or the level left; conditions: route oral
Outline: as §1

[24] = Half life in Wistar rat at 5 mg/kg, iv; assay type: ADME, organism-based; design: dose 5 mg/kg, route intravenous; conditions: in vivo
Outline: as §5

[25] = test system: Plasmodium berghei; test: Antimalarial activity against Plasmodium berghei ANKA infected in NMRI mice (Mus musculus) assessed as reduction in parasitemia at 30 mg/kg, perorally administered as single dose measured on day 3 postinfection; assay type: functional; design: scale not given: the % may be the effect or the level left; conditions: route oral
Outline: as §1

[26] = test system: Plasmodium berghei; test: Antimalarial activity against Plasmodium berghei ANKA infected in NMRI mice (Mus musculus) assessed as mean survival time at 3 times 30 mg/kg, perorally; assay type: functional; conditions: route oral
Outline: as §2

[27] = Tmax in CD-1 mouse at 25 mg/kg, po; assay type: ADME, organism-based; design: dose 25 mg/kg, route oral; conditions: in vivo
Outline: as §4

[28] = test system: Plasmodium berghei; test: Antimalarial activity against Plasmodium berghei ANKA infected in NMRI mice (Mus musculus) assessed as survival rate at 60 mg/kg, perorally administered as single dose; assay type: functional; conditions: route oral
Outline: as §2

[29] = test system: Plasmodium berghei; test: Antimalarial activity against Plasmodium berghei ANKA infected in NMRI mice (Mus musculus) assessed as survival rate at 15 mg/kg, perorally administered as single dose; assay type: functional; conditions: route oral
Outline: as §2

COc1ccc(OC)c(CNc2ccc3nc(N)nc(N)c3c2Cl)c1
AUC(0-t) at 24 h [1]: 17000 ng·h/mL
Activity [2]: >99.99%
Activity [3]: >99.99%
Activity [4]: 0%
Survival [5]: 6 days
Activity [6]: 0%
Activity [7]: 0%
Activity [8]: 80%
Activity [9]: 0%
Activity [10]: 60%
Activity [11]: 0%
Activity [12]: >99.99%
Activity [13]: 80%
AUC [14]: 44.6 µM·h
bioavailability [15]: 100%
Activity [16]: 0%
Activity [17]: 73%
Activity [18]: Toxic
clearance [19]: 17 mL/min/kg
Cmax [20]: 2800 nM
Activity [21]: 0%
bioavailability [22]: 63%
Activity [23]: >99.99%
half-life [24]: 3.5 h
Activity [25]: >99.99%
Survival [26]: 28.4 days
Tmax [27]: 4 h
Survival [28]: 12 days
Survival [29]: 6 days

Source: ChEMBL document CHEMBL1255487, “Preclinical evaluation of the antifolate QN254, 5-chloro- N'6'-(2,5-dimethoxy-benzyl)-quinazoline-2,4,6-triamine, as an antimalarial drug candidate” (Antimicrob Agents Chemother, 2010)
